The source made the active and inactive calls. The calls are words filed in the database; no cut-off is given here.
System: not listed separately
Test: Half life in rat
Assay type: ADME, organism-based
Details: in vivo

Row | half-life [min] | SMILES
1 | 222 | Cc1c(Cc2ccc(F)c(C(=O)N3CCC4(CCCN4)CC3)c2)n[nH]c(=O)c1C

System: not listed separately
Test: Drug excretion in iv dosed rat urine after 72 hrs
Assay type: ADME, organism-based
Details: read-out: Activity

Row | SMILES | dose excreted at 72 h [%]
2 | Cc1c(Cc2ccc(F)c(C(=O)N3CCN(C(=O)C4(C)CCCN4)CC3)c2)n[nH]c(=O)c1C (configuration not stated) | 82

Biological target: CYP2D6 (Homo sapiens, UniProt P10635)
Sequence (P10635 whole entry): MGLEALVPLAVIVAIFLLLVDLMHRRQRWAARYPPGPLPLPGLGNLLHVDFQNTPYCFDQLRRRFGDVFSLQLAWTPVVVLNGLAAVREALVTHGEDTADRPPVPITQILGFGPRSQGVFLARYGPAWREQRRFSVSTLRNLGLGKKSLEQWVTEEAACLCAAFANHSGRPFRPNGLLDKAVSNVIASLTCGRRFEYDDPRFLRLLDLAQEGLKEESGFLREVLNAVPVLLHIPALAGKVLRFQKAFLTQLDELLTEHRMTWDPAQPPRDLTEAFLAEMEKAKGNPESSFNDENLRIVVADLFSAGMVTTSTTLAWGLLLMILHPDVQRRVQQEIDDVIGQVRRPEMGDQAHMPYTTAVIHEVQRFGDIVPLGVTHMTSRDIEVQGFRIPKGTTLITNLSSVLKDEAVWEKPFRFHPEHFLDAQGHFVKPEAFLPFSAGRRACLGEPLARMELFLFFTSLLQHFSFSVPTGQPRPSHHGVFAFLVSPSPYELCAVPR
Test: Inhibition of CYP2D6 at 10 uM
Assay type: ADME
Details: not given

Row | SMILES | inhibition at 10 µM [%]
3 | O=C(c1cc(Cc2c[nH]c(=O)c3cc(Cl)c(Cl)n23)ccc1F)N1CCC2(CCCN2)CC1 | 35

Biological target: Poly [ADP-ribose] polymerase 1 (Homo sapiens, UniProt P09874)
Sequence (P09874 whole entry): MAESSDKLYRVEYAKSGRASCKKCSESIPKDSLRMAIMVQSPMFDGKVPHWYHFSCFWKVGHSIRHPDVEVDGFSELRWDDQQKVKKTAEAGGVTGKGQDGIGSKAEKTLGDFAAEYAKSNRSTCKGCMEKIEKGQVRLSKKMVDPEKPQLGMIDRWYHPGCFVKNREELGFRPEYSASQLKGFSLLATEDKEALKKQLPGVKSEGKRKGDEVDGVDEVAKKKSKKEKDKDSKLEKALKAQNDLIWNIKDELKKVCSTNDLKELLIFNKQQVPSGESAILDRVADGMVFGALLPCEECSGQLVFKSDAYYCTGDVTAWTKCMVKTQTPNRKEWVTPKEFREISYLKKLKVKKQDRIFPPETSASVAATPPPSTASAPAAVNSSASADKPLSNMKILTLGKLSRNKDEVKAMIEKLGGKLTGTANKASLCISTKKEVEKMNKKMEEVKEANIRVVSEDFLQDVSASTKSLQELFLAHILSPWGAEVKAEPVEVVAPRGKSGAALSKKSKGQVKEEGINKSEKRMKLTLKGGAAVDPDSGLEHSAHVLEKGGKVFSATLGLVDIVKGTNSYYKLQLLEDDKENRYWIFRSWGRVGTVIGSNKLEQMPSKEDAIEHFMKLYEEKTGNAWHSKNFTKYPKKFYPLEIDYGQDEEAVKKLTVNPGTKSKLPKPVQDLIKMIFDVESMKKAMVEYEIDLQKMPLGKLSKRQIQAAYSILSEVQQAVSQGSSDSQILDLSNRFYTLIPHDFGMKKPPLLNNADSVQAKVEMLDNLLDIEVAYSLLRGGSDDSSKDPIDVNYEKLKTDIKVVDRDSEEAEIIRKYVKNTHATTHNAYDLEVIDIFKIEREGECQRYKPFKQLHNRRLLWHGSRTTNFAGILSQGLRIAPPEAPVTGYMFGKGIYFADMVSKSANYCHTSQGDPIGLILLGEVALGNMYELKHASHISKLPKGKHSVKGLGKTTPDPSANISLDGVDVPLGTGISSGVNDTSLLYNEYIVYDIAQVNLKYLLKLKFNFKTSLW
Details: not given

Row | SMILES | IC50 [nM]
4 | Cc1c(Cc2ccc(F)c(C(=O)N3CCN(C(=O)[C@]4(Cc5ccc(F)cc5)CCCN4)CC3)c2)n[nH]c(=O)c1C | 2.5
5 | Cc1c(Cc2ccc(F)c(C(=O)N3CCN(C(=O)C4(NCC5CC5)CCCC4)CC3)c2)n[nH]c(=O)c1C | 2.4
6 | Cc1c(Cc2ccc(F)c(C(=O)N3CCN(C(=O)[C@]4(C)CCCN4)CC3)c2)n[nH]c(=O)c1C | 3.8
7 | Cc1c(Cc2ccc(F)c(C(=O)N3CCN(C(=O)C4(C)CCCCN4)CC3)c2)n[nH]c(=O)c1C (configuration not stated) | 12
8 | Cc1c(Cc2ccc(F)c(C(=O)N3CCN(C(=O)C4CCNC4)CC3)c2)n[nH]c(=O)c1C (configuration not stated) | 3.9
9 | CNC1(C(=O)N2CCN(C(=O)c3cc(Cc4n[nH]c(=O)c(C)c4C)ccc3F)CC2)CCCC1 | 2.7
10 | Cc1c(Cc2ccc(F)c(C(=O)N3CCC4(CCN4)CC3)c2)n[nH]c(=O)c1C | 4.6
11 | Cc1c(Cc2ccc(F)c(C(=O)N3CCN(C(=O)C4(NCC5CC5)CCC4)CC3)c2)n[nH]c(=O)c1C | 3.2
12 | CCNC1(C(=O)N2CCN(C(=O)c3cc(Cc4n[nH]c(=O)c(C)c4C)ccc3F)CC2)CCCC1 | 3.1
13 | Cc1c(Cc2ccc(F)c(C(=O)N3CCN(C(=O)[C@@]4(Cc5ccc(F)cc5)CCCN4)CC3)c2)n[nH]c(=O)c1C | 4.2
14 | O=C(c1cc(Cc2c[nH]c(=O)c3cc(Cl)c(Cl)n23)ccc1F)N1CCC2(CCCN2)CC1 | 2.5
15 | CCN1CCCC12CCN(C(=O)c1cc(Cc3n[nH]c(=O)c(C)c3C)ccc1F)CC2 | 9.7
16 | Cc1c(Cc2ccc(F)c(C(=O)N3CCN(C(=O)C4(N5CCCC5)CCCC4)CC3)c2)n[nH]c(=O)c1C | 2.7
17 | Cc1c(Cc2ccc(F)c(C(=O)N3CCN(C(=O)[C@H]4CCCN4)CC3)c2)n[nH]c(=O)c1C | 2.7
18 | Cc1c(Cc2ccc(F)c(C(=O)N3CCC4(CCCN4)CC3)c2)n[nH]c(=O)c1C | 2.6
19 | Cc1c(Cc2ccc(F)c(C(=O)N3CCN(C(=O)C4(C)CCCN4)CC3)c2)n[nH]c(=O)c1C (configuration not stated) | 2.8

System: HeLa
Test: Antiproliferative activity against BRCA1 deficient human HeLa cells at 5 uM
Assay type: functional, cell-based
Details: not given

Row | SMILES | Activity
20 | Cc1c(Cc2ccc(F)c(C(=O)N3CCN(C(=O)C4CCNC4)CC3)c2)n[nH]c(=O)c1C (configuration not stated) | inactive

System: not listed separately
Test: Oral bioavailability in rat
Assay type: ADME, organism-based
Details: in vivo

Row | SMILES | bioavailability [%]
21 | Cc1c(Cc2ccc(F)c(C(=O)N3CCN(C(=O)C4(C)CCCN4)CC3)c2)n[nH]c(=O)c1C (configuration not stated) | < 3

System: not listed separately
Test: Drug excretion in iv dosed rat bile after 72 hrs
Assay type: ADME, organism-based
Details: read-out: Activity

Row | SMILES | dose excreted at 72 h [%]
22 | Cc1c(Cc2ccc(F)c(C(=O)N3CCN(C(=O)C4(C)CCCN4)CC3)c2)n[nH]c(=O)c1C (configuration not stated) | 3

System: HeLa
Test: Selectivity for BRCA1 deficient human HeLa cells over BRCA1 expressing HeLa cells
Assay type: functional
Details: not given

Row | SMILES | Ratio
23 | O=C(c1cc(Cc2c[nH]c(=O)c3cc(Cl)c(Cl)n23)ccc1F)N1CCC2(CCCN2)CC1 | >100
24 | Cc1c(Cc2ccc(F)c(C(=O)N3CCN(C(=O)C4(C)CCCN4)CC3)c2)n[nH]c(=O)c1C (configuration not stated) | 30

System: not listed separately
Test: Intrinsic clearance in rat liver microsomes
Assay type: ADME, Microsome
Details: not given

Row | SMILES | microsomal CLint [µL/min/mg]
25 | O=C(c1cc(Cc2c[nH]c(=O)c3cc(Cl)c(Cl)n23)ccc1F)N1CCC2(CCCN2)CC1 | 65
26 | Cc1c(Cc2ccc(F)c(C(=O)N3CCC4(CCCN4)CC3)c2)n[nH]c(=O)c1C | < 1
27 | Cc1c(Cc2ccc(F)c(C(=O)N3CCN(C(=O)C4(C)CCCN4)CC3)c2)n[nH]c(=O)c1C (configuration not stated) | < 1

System: not listed separately
Test: Drug excretion in iv dosed rat urine after 24 hrs
Assay type: ADME, organism-based
Details: read-out: Activity

Row | dose excreted at 24 h [%] | SMILES
28 | 37 | Cc1c(Cc2ccc(F)c(C(=O)N3CCC4(CCCN4)CC3)c2)n[nH]c(=O)c1C

System: not listed separately
Test: Volume of distribution at steady state in rat
Assay type: ADME, organism-based
Details: in vivo, read-out: Vdss

Row | Vd [L/kg] | SMILES
29 | 6.7 | Cc1c(Cc2ccc(F)c(C(=O)N3CCC4(CCCN4)CC3)c2)n[nH]c(=O)c1C

System: HeLa
Test: Antiproliferative activity against BRCA1 expressing human HeLa cells
Assay type: functional
Details: not given
In short: (§1)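 Antiproliferation in HeLa cells, BRCA1-deficient and BRCA wild-type lines. Read-out is CC50 in nM. Values are means of at least two experiments.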

Row | SMILES | CC50 [µM]
30 | Cc1c(Cc2ccc(F)c(C(=O)N3CCN(C(=O)[C@]4(Cc5ccc(F)cc5)CCCN4)CC3)c2)n[nH]c(=O)c1C | 3.3
31 | Cc1c(Cc2ccc(F)c(C(=O)N3CCN(C(=O)C4(NCC5CC5)CCCC4)CC3)c2)n[nH]c(=O)c1C | 2.1
32 | Cc1c(Cc2ccc(F)c(C(=O)N3CCN(C(=O)[C@]4(C)CCCN4)CC3)c2)n[nH]c(=O)c1C | > 40
33 | Cc1c(Cc2ccc(F)c(C(=O)N3CCN(C(=O)C4(C)CCCCN4)CC3)c2)n[nH]c(=O)c1C (configuration not stated) | > 20
34 | Cc1c(Cc2ccc(F)c(C(=O)N3CCN(C(=O)C4CCNC4)CC3)c2)n[nH]c(=O)c1C (configuration not stated) | > 5
35 | CNC1(C(=O)N2CCN(C(=O)c3cc(Cc4n[nH]c(=O)c(C)c4C)ccc3F)CC2)CCCC1 | > 5
36 | Cc1c(Cc2ccc(F)c(C(=O)N3CCC4(CCN4)CC3)c2)n[nH]c(=O)c1C | > 5
37 | Cc1c(Cc2ccc(F)c(C(=O)N3CCN(C(=O)C4(NCC5CC5)CCC4)CC3)c2)n[nH]c(=O)c1C | 0.45
38 | CCNC1(C(=O)N2CCN(C(=O)c3cc(Cc4n[nH]c(=O)c(C)c4C)ccc3F)CC2)CCCC1 | 4
39 | Cc1c(Cc2ccc(F)c(C(=O)N3CCN(C(=O)[C@@]4(Cc5ccc(F)cc5)CCCN4)CC3)c2)n[nH]c(=O)c1C | 15
40 | O=C(c1cc(Cc2c[nH]c(=O)c3cc(Cl)c(Cl)n23)ccc1F)N1CCC2(CCCN2)CC1 | > 5
41 | CCN1CCCC12CCN(C(=O)c1cc(Cc3n[nH]c(=O)c(C)c3C)ccc1F)CC2 | > 5
42 | Cc1c(Cc2ccc(F)c(C(=O)N3CCN(C(=O)C4(N5CCCC5)CCCC4)CC3)c2)n[nH]c(=O)c1C | 1.5
43 | Cc1c(Cc2ccc(F)c(C(=O)N3CCN(C(=O)[C@H]4CCCN4)CC3)c2)n[nH]c(=O)c1C | > 10
44 | Cc1c(Cc2ccc(F)c(C(=O)N3CCC4(CCCN4)CC3)c2)n[nH]c(=O)c1C | > 5
45 | Cc1c(Cc2ccc(F)c(C(=O)N3CCN(C(=O)C4(C)CCCN4)CC3)c2)n[nH]c(=O)c1C (configuration not stated) | > 5

Biological target: Voltage-gated inwardly rectifying potassium channel KCNH2 (Homo sapiens, UniProt Q12809)
Sequence (Q12809 whole entry): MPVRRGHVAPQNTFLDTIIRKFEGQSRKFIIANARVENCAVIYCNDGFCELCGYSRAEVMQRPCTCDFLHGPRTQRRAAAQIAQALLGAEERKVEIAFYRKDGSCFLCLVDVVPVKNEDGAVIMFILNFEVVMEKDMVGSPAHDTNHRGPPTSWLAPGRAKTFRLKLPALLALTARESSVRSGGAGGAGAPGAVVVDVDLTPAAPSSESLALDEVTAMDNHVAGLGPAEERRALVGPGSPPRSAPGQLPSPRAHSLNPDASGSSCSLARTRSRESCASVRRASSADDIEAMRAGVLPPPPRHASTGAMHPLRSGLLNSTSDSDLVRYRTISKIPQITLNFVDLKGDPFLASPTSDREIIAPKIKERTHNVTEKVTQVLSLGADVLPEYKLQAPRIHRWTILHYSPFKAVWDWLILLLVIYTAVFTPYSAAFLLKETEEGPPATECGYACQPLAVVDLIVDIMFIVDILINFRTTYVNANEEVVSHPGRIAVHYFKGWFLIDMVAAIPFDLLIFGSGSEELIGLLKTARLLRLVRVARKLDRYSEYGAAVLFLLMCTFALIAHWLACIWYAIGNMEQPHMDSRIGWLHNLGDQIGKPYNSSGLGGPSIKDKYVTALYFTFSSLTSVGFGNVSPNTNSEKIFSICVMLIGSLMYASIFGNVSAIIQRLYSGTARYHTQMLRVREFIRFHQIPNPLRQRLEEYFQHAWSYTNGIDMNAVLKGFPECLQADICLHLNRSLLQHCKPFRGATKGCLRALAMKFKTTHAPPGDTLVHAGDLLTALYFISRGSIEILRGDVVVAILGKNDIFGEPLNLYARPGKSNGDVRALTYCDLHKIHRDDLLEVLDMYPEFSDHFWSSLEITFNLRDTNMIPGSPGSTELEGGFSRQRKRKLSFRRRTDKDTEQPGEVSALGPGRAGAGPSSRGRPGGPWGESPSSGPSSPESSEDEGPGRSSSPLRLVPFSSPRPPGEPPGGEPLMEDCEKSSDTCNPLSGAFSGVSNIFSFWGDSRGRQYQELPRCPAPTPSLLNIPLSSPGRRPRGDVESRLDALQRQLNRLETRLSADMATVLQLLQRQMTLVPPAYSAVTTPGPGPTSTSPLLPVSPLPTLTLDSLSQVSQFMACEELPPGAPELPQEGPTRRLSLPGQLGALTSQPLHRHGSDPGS
Test: Inhibition of human ERG
Details: not given

Row | SMILES | IC50 [µM]
46 | O=C(c1cc(Cc2c[nH]c(=O)c3cc(Cl)c(Cl)n23)ccc1F)N1CCC2(CCCN2)CC1 | 12

System: not listed separately
Test: Intrinsic clearance in human liver microsomes
Assay type: ADME, Microsome
Details: not given

Row | SMILES | microsomal CLint [µL/min/mg]
47 | Cc1c(Cc2ccc(F)c(C(=O)N3CCC4(CCCN4)CC3)c2)n[nH]c(=O)c1C | < 1
48 | Cc1c(Cc2ccc(F)c(C(=O)N3CCN(C(=O)C4(C)CCCN4)CC3)c2)n[nH]c(=O)c1C (configuration not stated) | < 1

System: not listed separately
Test: Clearance in rat
Assay type: ADME, organism-based
Details: in vivo

Row | SMILES | clearance [mL/min/kg]
49 | O=C(c1cc(Cc2c[nH]c(=O)c3cc(Cl)c(Cl)n23)ccc1F)N1CCC2(CCCN2)CC1 | 130
50 | Cc1c(Cc2ccc(F)c(C(=O)N3CCC4(CCCN4)CC3)c2)n[nH]c(=O)c1C | 57
51 | Cc1c(Cc2ccc(F)c(C(=O)N3CCN(C(=O)C4(C)CCCN4)CC3)c2)n[nH]c(=O)c1C (configuration not stated) | 38

System: HeLa
Test: Antiproliferative activity against BRCA1 deficient human HeLa cells
Assay type: functional
Details: not given
In short: as §1

Row | SMILES | CC50 [nM]
52 | Cc1c(Cc2ccc(F)c(C(=O)N3CCN(C(=O)[C@]4(Cc5ccc(F)cc5)CCCN4)CC3)c2)n[nH]c(=O)c1C | 15
53 | Cc1c(Cc2ccc(F)c(C(=O)N3CCN(C(=O)C4(NCC5CC5)CCCC4)CC3)c2)n[nH]c(=O)c1C | 71
54 | Cc1c(Cc2ccc(F)c(C(=O)N3CCN(C(=O)[C@]4(C)CCCN4)CC3)c2)n[nH]c(=O)c1C | 780
55 | Cc1c(Cc2ccc(F)c(C(=O)N3CCN(C(=O)C4(C)CCCCN4)CC3)c2)n[nH]c(=O)c1C (configuration not stated) | 2000
56 | Cc1c(Cc2ccc(F)c(C(=O)N3CCN(C(=O)C4CCNC4)CC3)c2)n[nH]c(=O)c1C (configuration not stated) | > 5000
57 | CNC1(C(=O)N2CCN(C(=O)c3cc(Cc4n[nH]c(=O)c(C)c4C)ccc3F)CC2)CCCC1 | 81
58 | Cc1c(Cc2ccc(F)c(C(=O)N3CCC4(CCN4)CC3)c2)n[nH]c(=O)c1C | > 5000
59 | Cc1c(Cc2ccc(F)c(C(=O)N3CCN(C(=O)C4(NCC5CC5)CCC4)CC3)c2)n[nH]c(=O)c1C | 24
60 | CCNC1(C(=O)N2CCN(C(=O)c3cc(Cc4n[nH]c(=O)c(C)c4C)ccc3F)CC2)CCCC1 | 91
61 | Cc1c(Cc2ccc(F)c(C(=O)N3CCN(C(=O)[C@@]4(Cc5ccc(F)cc5)CCCN4)CC3)c2)n[nH]c(=O)c1C | 290
62 | O=C(c1cc(Cc2c[nH]c(=O)c3cc(Cl)c(Cl)n23)ccc1F)N1CCC2(CCCN2)CC1 | 48
63 | CCN1CCCC12CCN(C(=O)c1cc(Cc3n[nH]c(=O)c(C)c3C)ccc1F)CC2 | 170
64 | Cc1c(Cc2ccc(F)c(C(=O)N3CCN(C(=O)C4(N5CCCC5)CCCC4)CC3)c2)n[nH]c(=O)c1C | 89
65 | Cc1c(Cc2ccc(F)c(C(=O)N3CCN(C(=O)[C@H]4CCCN4)CC3)c2)n[nH]c(=O)c1C | 220
66 | Cc1c(Cc2ccc(F)c(C(=O)N3CCC4(CCCN4)CC3)c2)n[nH]c(=O)c1C | 49
67 | Cc1c(Cc2ccc(F)c(C(=O)N3CCN(C(=O)C4(C)CCCN4)CC3)c2)n[nH]c(=O)c1C (configuration not stated) | 90

— ChEMBL document CHEMBL1158507, “Development of substituted 6-[4-fluoro-3-(piperazin-1-ylcarbonyl)benzyl]-4,5-dimethylpyridazin-3(2H)-ones as potent poly(ADP-ribose) polymerase-1 (PARP-1) inhibitors active in BRCA deficient cells” (Bioorg Med Chem Lett, 2010)
